Source: PubChem BioAssay
T cruzi inh – T. cruzi replication inhibition. T. cruzi beta-gal in NIH3T3, luminescence, 90 h. inhibition, % (concentration not given with the values). hit rate 1.4% among 300,000;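 active = mean inhibition across valid replicates above about 55%, limit read from the data; inconclusive = mean below that limit but half or more replicates reach it; inactive = mean below it, under half of replicates reach it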;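 also: signal also drops with host cell toxicity which is not excluded here; higher percent means less beta-gal luminescence so fewer parasites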
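compound dosing = single 50 nL compound addition per well in DMSO | material = NIH/3T3 host cells with β-galactosidase reporter T. cruzi | input = 5,000 host fibroblasts per well | timing = ≥90 h infection period, 3 h prior cell attachment | read-out basis = percent inhibition of parasite-derived β-gal signal | detection = GalScreen β-gal luminescence, detergent lysis, 60 min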
CSC inhib – blocks cancer stem cells; hit rate 1.1% among 300,000; AID 2717; cancer stem cell-like cells viability, luminescence; inhibition, % at 7.5 µM; in the data active = inhibition above about 75%; inconclusive = no clear call, values can overlap the other calls; tested in HMLE shEcad cells
Beta apoptosis – beta cell apoptosis inhibition | INS-1E cytokine-induced death, ATP luminescence, 48 h; percent of positive-control rescue, neutral wells zero | hit rate 0.8% among 300,000 | AID 435005 | protection from apoptosis, % (test concentration not listed);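 active = Every replicate reaches about 75%, or at least half do and their mean reaches it too, limit read from the data; inconclusive = At least half of replicates reach the limit but their mean does not; inactive = Under half of replicates reach the limit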;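 also: higher means more ATP so stronger rescue from cytokine killing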
PfHsp90 set2 – reduces growth (ATP signal) of yeast expressing P. falciparum Hsp90; inhibition, % at 9.4 µM; hit rate 0.32% among 310,000; S. cerevisiae expressing PfHsp90, BacTiter-Glo ATP, 48 h; yeast lacking PDR1 and PDR3 efflux regulators;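 active = every replicate shows inhibition above about 80%, whatever the replicate mean, limit read from the data; inconclusive = mean inhibition reaches the set limit but some replicate falls short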
HIF activator – HIF pathway transcriptional activation. AID 1910. U2OS HRE-luciferase reporter, luminescence; normalized: DMSO 0%, desferrioxamine 100%. hit rate 0.32% among 300,000. activation, % at 7.5 µM (by protocol);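 active = mean activation of at least 10% of the iron chelator positive control signal, with at least half of replicates also reaching 10%; inconclusive = mean and replicate majority disagree about reaching 10%; inactive = mean and most replicates under 10%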
SKKanGAS inh – inhibitors of SKKanGAS S. pyogenes growth in kanamycin (SK-promoter or general growth effect); BacTiter-Glo, 6 h; inhibition, % at 7.5 µM; hit rate 1.3% among 300,000;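 active = mean replicate score, as percent of positive control median, at least 50; inconclusive = mean below 50 but one replicate at or above 50; inactive = mean and every replicate below 50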;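 also: strain carries kanamycin resistance gene driven by streptokinase promoter and grows in 40 µg/ml kanamycin; loss of luminescence reflects streptokinase promoter inhibition or plain growth inhibition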
Hits are given with their value; - = inactive; ? = inconclusive; . = no result given. Shown are actives, neighbours in structure and some others; about 3.6% of the full set was active somewhere.

SMILES	T cruzi inh	CSC inhib	Beta apoptosis	PfHsp90 set2	HIF activator	SKKanGAS inh
Cc1cccc(-n2c(SCC(=O)c3c(N)n(C4CC4)c(=O)[nH]c3=O)nnc2N2CCOCC2)c1	.	.	-	-	.	.
CCN(CC)c1ccc(/C=N/NC(=O)Cc2cccs2)c(O)c1	-	-	91.5	-	-	-
COc1ccc(-n2cc([N+](=O)[O-])c(=O)c3ccc(Cl)cc32)cc1	-	-	-	-	-	-
Cc1cc(=O)oc2c3c(cc(OCC(=O)NC4CC4)c12)OC(C)(C)CC3	-	-	-	-	-	88.0
O=C1OCC(CO)(CO)N=C1NNc1ccc(Cl)c(Cl)c1	-	-	-	101	-	-
Cn1c(C(=O)Nc2ccc(Cl)cc2)cc2cc(Cl)ccc21	-	-	-	-	-	-
CCCc1nnc(NC(=O)c2nc(S(=O)(=O)Cc3ccc(C)cc3)ncc2Cl)s1	-	108	-	-	-	-
c1ccc(-c2c(-c3ccccc3)n(Cc3ccco3)c3ncnc(NCCCn4ccnc4)c23)cc1	-	133	-	104	-	-
CC(C)c1ccc(/C=C(\c2nc3ccccc3[nH]2)S(=O)(=O)c2ccccc2)cc1	-	-	102	-	-	-
O=C1CC(N2CCN(S(=O)(=O)c3ccccc3F)CC2)C(=O)N1c1ccccc1F (centres undefined)	.	.	.	-	.	.
Oc1ccccc1N=N/C(=N/Nc1ccccc1O)c1ccccc1	-	-	-	-	-	-
O=C(COC(=O)c1cn(-c2ccccc2)nc1-c1ccccc1)c1ccc([N+](=O)[O-])cc1	-	-	-	.	-	-
CCOc1ccccc1C1c2[nH]c3ccccc3c2C[C@H]2C(=O)N(C3CCN(Cc4ccccc4)CC3)CC(=O)N12 (some centres undefined)	62	-	-	-	-	-
COc1ccc([C@H]2CC(=O)C=C(c3cc(Br)ccc3OC)C2)cc1	.	.	-	-	.	.
CC[C@H](C)[C@H](NC(=O)OCc1ccccc1)C(=O)OCC(=O)N1CCN(c2ccc(F)cc2)CC1	.	.	.	-	.	.
O=C(Nc1nnc(-c2ccc3c(c2)CCCC3)o1)c1ccc(Cl)cc1Cl	-	-	-	105	-	96
NNc1nc(-c2ccccc2)cc(-c2ccccc2O)n1	-	-	79.1	-	-	-
O=C(COc1ccc(Cl)cc1Cl)NNC(=S)NCc1ccco1	-	-	-	-	-	-
COc1cc(Cl)c(C)cc1NC(=O)c1ccccc1-n1cnnn1	.	.	-	-	.	.
COc1ccc(CCNC(=O)c2c(Cl)ccc(Cl)c2OC)cc1OC	-	-	-	-	-	-
O=C1CC(NS(=O)(=O)c2ccc([N+](=O)[O-])cc2)CN1c1ccc(Cl)cc1 (centres undefined)	62	-	-	-	-	-
Cc1cn([C@@H](CCCCNC(=O)OC(C)(C)C)C(=O)NCCCCCCCCCCC(=O)N2CCN(C(=O)OC(C)(C)C)CC2)nn1	.	-	-	-	.	.
Cc1ccc(C)c(-c2nnc(NC(=O)COc3ccccc3)o2)c1	-	.	-	-	-	105
CCn1c(C)nc2cc(C(=O)N/N=C/c3cccc(O)c3O)ccc21	-	-	76	-	43	-
O=C1Nc2ccc(Br)cc2/C1=C/C(=O)c1ccc2c(c1)OCO2	-	-	-	106	-	-
SMILES	T cruzi inh	CSC inhib	Beta apoptosis	PfHsp90 set2	HIF activator	SKKanGAS inh
Cc1ccccc1N=Nc1ccc(O)c2ncccc12	-	99.3	98.7	-	38.1	105.1
COc1ccccc1CNCC(O)Cn1c2ccccc2c2ccccc21 (centres undefined)	-	-	102.6	-	-	-
Cc1ccc(S(=O)(=O)c2ncccc2[N+](=O)[O-])cc1	65	-	-	-	-	-
O=C(Nc1ccccc1C(=O)Nc1nnc(C(F)(F)F)s1)c1ccccc1	59	195	-	-	-	97
Cc1cc(C(=O)NNC(=O)/C=C/c2ccco2)c(C)o1	.	.	.	-	.	.
S=C(Nc1ccc(Cl)cc1)Nc1ccc2cn[nH]c2c1	-	-	-	-	10.4	-
COc1ccc(C(=O)Nc2cc(OC)cc3cccnc23)cc1	-	-	-	-	-	-
Cc1ccc(C(=O)Cn2nnc(-c3cccs3)n2)cc1	-	-	-	-	-	-
C[C@@H]1C[C@@H]2OC(=O)[C@]3(C)[C@H]2[C@@H](OC3(C)O)[C@]2(C)C(=O)C=C[C@H]12 (some centres undefined)	-	-	-	-	-	-
CNC(=S)N/N=C/c1cc(Br)cc(Br)c1O	-	-	-	-	-	-
O=C1C=C(N2CCCCC2)c2ccccc2C1=O	-	97	117	.	-	82
COc1ccc(C(=O)NCC(=O)OCCCOC(=O)CNC(=O)c2ccc(OC)c(OC)c2)cc1OC	-	-	.	-	-	50
CC[N+]1(C)[C@@H]2CC[C@H]1CC(OC(=O)[C@H]1CCC(C(=O)OC3C[C@H]4CC[C@@H](C3)[N+]4(C)CC)(c3ccccc3)c3ccccc31)C2 (some centres undefined)	.	-	-	-	.	.
CC(=O)c1c(C)[nH]c(C(=O)OCc2ccccc2)c1C	-	-	-	-	-	-
CN(CCc1ccccc1)C(=O)c1ccc(NC(=O)Cc2ccc(NC(=O)C3CCCN(C(=O)C4CCCC4)C3)cc2)cc1 (centres undefined)	.	.	.	-	.	.
O=[N+]([O-])c1cccnc1N1CCC(c2cc(-c3cccc(C(F)(F)F)c3)n[nH]2)CC1	-	122.7	-	-	-	100.0
CN(CC(=O)Nc1cccc(F)c1)C(=O)c1cn(-c2ccccc2)nc1-c1ccc(Cl)cc1	.	102	-	98	.	.
Cc1c(NC(=O)c2cccc(NC(=O)COc3cccc(Br)c3)c2)c(=O)n(-c2ccccc2)n1C	.	-	-	-	.	.
COC(=O)c1cc(=O)n(Cc2ccco2)c(=Nc2ccc(F)c(Cl)c2)s1	-	94	-	-	-	-
CC(=O)c1cccc(CN2CCCC(CCC(=O)NCc3ccc(C)o3)C2)c1 (centres undefined)	?	-	-	-	-	-
COc1cc(C2c3cc4c(cc3OC(NCc3ccccc3)C2C)OCO4)cc(OC)c1OC (centres undefined)	.	.	.	-	.	.
COc1ccccc1C(=O)Nn1c(C2CCC2)nc2ccccc2c1=O	56	.	-	-	-	-
CC(=O)NCc1ccc(C(=O)CCl)s1	56	-	-	-	-	-
CCn1cnc2c1c(=O)n(CC(=O)NCC(C)C)c(=O)n2Cc1ccccc1	-	-	-	-	-	-
CCOC(=O)c1c(-c2cccs2)csc1NC(=O)COC(=O)c1c(C)noc1C	-	-	-	.	-	-
Cc1cccc(NC(=O)c2nc[nH]c2C(=O)NCCCNC(=O)c2[nH]cnc2C(=O)Nc2cccc(C)c2)c1	.	76.7	-	-	.	.
Cc1ccc(C)c(SCC(=O)Nc2nnc(-c3ccccc3)o2)c1	-	-	-	-	-	82
